Laboratory results from ChEMBL document CHEMBL1147200, “Synthesis, structural characterization, and in vitro antitumor activity of novel N-(6-chloro-1,1-dioxo-1,4,2-benzodithiazin-3-yl)arylsulfonamides” (2007).

Key:
Format in all cases: functional
5637 = experiment: Cytotoxicity against human 5637 cells after 96 hrs; conditions: Homo sapiens, 5637, 96 h
How it was run: (§1)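 Cells plated in 96-well format, left 24 h, then given compound continuously for 96 h. Growth read by staining attached viable cells with crystal violet, washing, redissolving bound dye in 70% ethanol and reading OD at 570 nm. GI50 computed from dose–response data of 5 to 7 independent experiments.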

RT-4 = experiment: Cytotoxicity against human RT4 cells after 96 hrs; conditions: RT-4, 96 h; how it was run: as §1
A-427 = experiment: Cytotoxicity against human A427 cells after 96 hrs; conditions: A-427, 96 h; how it was run: as §1
[1] = Cytotoxicity against human LCLC103H cells after 96 hrs; conditions: LCLC-103H; how it was run: as §1
DAN-G = experiment: Cytotoxicity against human DANG cells after 96 hrs; how it was run: as §1
MCF7 = experiment: Cytotoxicity against human MCF7 cells after 96 hrs; conditions: MCF7, 96 h; how it was run: as §1

| SMILES | GI50 5637 [µM] | GI50 (RT-4) [µM] | GI50 (A-427) [µM] | GI50 [1] [µM] | GI50 (DAN-G) [µM] | GI50 (MCF7) [µM] |
| --- | --- | --- | --- | --- | --- | --- |
| O=C(Oc1cccc2cccnc12)c1cc2c(cc1Cl)SC(N(c1ccc(F)cc1)S(=O)(=O)c1ccc(Cl)cc1)=NS2(=O)=O | 6.2 | > 20 | 3.1 | 4.6 | 9.3 | 3.2 |
| COC(=O)c1cc2c(cc1Cl)SC(N(N(C)C)S(=O)(=O)c1ccc(Cl)cc1)=NS2(=O)=O | 12.6 | 18.5 | 10.2 | 19.6 | 18.7 | 8.7 |
| CCOC(=O)c1cc2c(cc1Cl)SC(N(c1ccc(OC)cc1)S(=O)(=O)c1ccc(Cl)cc1)=NS2(=O)=O | 11.9 | 23.1 | 11.2 | 19.3 | 12.3 | 8.1 |
| Cc1cc2c(cc1Cl)SC(N(c1ccc(Cl)cc1)S(=O)(=O)c1ccccc1)=NS2(=O)=O | 9.6 | 22 | 9.2 | 12.4 | 9.9 | 8.1 |
| CCOC(=O)c1cc2c(cc1Cl)SC(N(c1ccc(OC)cc1)S(=O)(=O)c1ccc(Cl)cc1Cl)=NS2(=O)=O | 2.3 | 6.3 | 4.1 | 2.8 | 3.1 | 2.4 |
| CCOC(=O)c1cc2c(cc1Cl)SC(N(c1ccccc1)S(=O)(=O)c1ccc(Cl)cc1)=NS2(=O)=O | 14.3 | > 20 | 11.7 | > 20 | 14.8 | 9.8 |
| CCOC(=O)c1cc2c(cc1Cl)SC(N(c1ccc(OC)cc1)S(=O)(=O)c1ccccc1)=NS2(=O)=O | 6.5 | 16.8 | 7 | 9.3 | 7.6 | 4.9 |
| COC(=O)c1cc2c(cc1Cl)SC(N(N(C)C)S(=O)(=O)c1ccc(Br)s1)=NS2(=O)=O | 13.7 | 18.5 | 12 | 19.1 | 23.7 | 10.9 |
| CCOC(=O)c1cc2c(cc1Cl)SC(N(c1ccc(F)cc1)S(=O)(=O)c1ccc(OC)cc1)=NS2(=O)=O | 12.1 | 19 | 8.4 | 17.5 | 12 | 5.8 |
| Cc1cc2c(cc1Cl)SC(N(N(C)C)S(=O)(=O)c1ccc(Cl)cc1)=NS2(=O)=O | 19.2 | > 20 | 15.6 | > 20 | 23.5 | 12.3 |
| Cc1cc2c(cc1Cl)SC(N(c1ccccc1Cl)S(=O)(=O)c1ccc(Br)s1)=NS2(=O)=O | 7.5 | 28.6 | 8.2 | 11.9 | 9.4 | 6.5 |
| O=C(Oc1cccc2cccnc12)c1cc2c(cc1Cl)SC(N(c1ccc(F)cc1)S(=O)(=O)c1ccc(Br)s1)=NS2(=O)=O | 5.1 | > 20 | 3.4 | 5.3 | 8.2 | 3.2 |
